The values that follow come from ChEMBL document CHEMBL1126724, “Multiple binding modes for the receptor-bound conformations of cyclic AII agonists” (J Med Chem, 1993).

Assay [1] concerns the target T1, Angiotensin II receptor (AT-1) type-1 (Rattus norvegicus, UniProt P29089+P25095).
T1 sequence (P29089 whole entry): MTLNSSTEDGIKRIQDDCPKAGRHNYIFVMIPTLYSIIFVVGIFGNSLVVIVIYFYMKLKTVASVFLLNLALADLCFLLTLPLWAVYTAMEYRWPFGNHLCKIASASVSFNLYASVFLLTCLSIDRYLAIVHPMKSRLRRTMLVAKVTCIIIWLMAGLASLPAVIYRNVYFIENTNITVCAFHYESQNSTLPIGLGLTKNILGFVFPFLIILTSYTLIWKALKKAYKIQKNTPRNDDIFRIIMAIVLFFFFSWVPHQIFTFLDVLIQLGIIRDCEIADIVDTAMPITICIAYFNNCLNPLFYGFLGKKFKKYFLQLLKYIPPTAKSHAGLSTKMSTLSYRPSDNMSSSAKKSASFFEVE
T1 sequence (P25095 whole entry): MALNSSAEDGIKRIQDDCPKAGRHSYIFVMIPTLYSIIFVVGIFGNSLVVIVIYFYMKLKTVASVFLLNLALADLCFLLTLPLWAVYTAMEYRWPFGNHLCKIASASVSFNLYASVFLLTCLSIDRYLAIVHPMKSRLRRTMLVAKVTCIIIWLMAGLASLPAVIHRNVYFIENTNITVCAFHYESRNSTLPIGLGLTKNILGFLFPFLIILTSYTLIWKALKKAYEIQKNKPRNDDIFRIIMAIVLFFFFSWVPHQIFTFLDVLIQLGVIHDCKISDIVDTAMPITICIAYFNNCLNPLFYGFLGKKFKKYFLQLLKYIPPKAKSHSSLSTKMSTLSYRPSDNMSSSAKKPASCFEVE
The assay is described as follows: In vitro binding affinity to the angiotensin II receptor, type 1 in rat liver. The procedure, abridged:
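Buffer: 50 mM NaH2PO4 pH 7.1 with 100 μM bacitracin, 0.2% BSA, 100 mM NaCl, 10 mM MgCl2, 1 mM EGTA. Incubated 1 h at 25 °C, then filtered, and filters counted. IC50 from weighted nonlinear regression to the mass action equation.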

In assay [2] the target is T2, Type-1 angiotensin II receptor (Oryctolagus cuniculus, UniProt P34976).
T2 sequence (P34976 whole entry): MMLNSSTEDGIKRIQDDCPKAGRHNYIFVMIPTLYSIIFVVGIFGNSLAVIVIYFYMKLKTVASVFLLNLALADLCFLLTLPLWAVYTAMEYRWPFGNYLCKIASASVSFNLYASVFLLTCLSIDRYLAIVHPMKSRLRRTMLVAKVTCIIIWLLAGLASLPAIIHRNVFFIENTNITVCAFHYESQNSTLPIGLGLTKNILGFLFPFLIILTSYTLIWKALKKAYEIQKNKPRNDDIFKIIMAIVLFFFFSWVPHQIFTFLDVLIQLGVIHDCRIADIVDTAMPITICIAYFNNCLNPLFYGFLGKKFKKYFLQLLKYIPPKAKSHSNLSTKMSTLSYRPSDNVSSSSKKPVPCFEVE
The assay is described as follows: Agonist efficacy assessed from contractile responses on rabbit aorta Angiotensin II receptor, type 1; Not Active. The format is functional, tissue-based. The procedure, abridged: (§1)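 Rabbit thoracic aortic rings held in 20-mL baths of Krebs-bicarbonate at 37 °C, gassed with 5% CO2 in oxygen. Resting tension 4.0 g, 90-min equilibration. Peptides added cumulatively until maximal response. EC50 read graphically from the curves as the concentration giving 50% of maximal contraction.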

For the next assay, the species on record is Oryctolagus cuniculus. The assay is described as follows: Agonist efficacy assessed from contractile responses on rabbit aorta (AT1). The format is functional. An outline of the steps:
as §1

*1 amine or outer side, *2 acyl side, *3 side chain or, on linkers, in order; H or OH if unused. Where a SMILES comes first, the peptide text is derived from it. Bridges are numbered along the chain shown (N, C = ends). Roman numbers before positions name the chains, in order. [ ]: non-standard residue; d: D form. Pro(4S-SH) = O=C([C@@H]1C[C@H](S[*:3])CN1[*:1])[*:2]; hCys = N[C@@H](CCS)C(=O)O; Sar = CNCC(=O)O Where only a bound is given, the exact number is not on record here.

For `CNCC(=O)N[C@@H](CCCN=C(N)N)C(=O)N1C[C@@H]2C[C@H]1C(=O)N[C@@H](Cc1ccc(O)cc1)C(=O)N[C@H](C(=O)N[C@@H](Cc1c[nH]cn1)C(=O)N1CCC[C@H]1C(=O)N[C@@H](Cc1ccccc1)C(=O)O)CSS2` (H-[Sar]R[Pro(4S-SH)]YCHPF-OH; disulfide 3-5), the IC50 in assay [1] worked out at 4.7 µM. Also, the half-maximal effective concentration (EC50) result in assay [2] is recorded as “Not Active”.

As to `CNCC(=O)N[C@@H](CCCN=C(N)N)C(=O)N[C@H]1CCSS[C@H]2C[C@@H](C(=O)N[C@@H](Cc3c[nH]cn3)C(=O)N3CCC[C@H]3C(=O)N[C@@H](Cc3ccccc3)C(=O)O)N(C2)C(=O)[C@H](Cc2ccc(O)cc2)NC1=O` (H-[Sar]R[hCys]Y[Pro(4S-SH)]HPF-OH; disulfide 3-5), the concentration for half-maximal inhibition (IC50) in assay [1] is 0.11 µM. In the assay filed under Oryctolagus cuniculus, this molecule displayed a 50% effective concentration (EC50) of 0.69 µM.

The molecule `CNCC(=O)N[C@@H](CCCN=C(N)N)C(=O)N1C[C@@H]2C[C@H]1C(=O)N[C@@H](Cc1ccc(O)cc1)C(=O)N[C@H](C(=O)N[C@@H](Cc1c[nH]cn1)C(=O)N1CCC[C@H]1C(=O)N[C@@H](Cc1ccccc1)C(=O)O)CSS[C@H]1C[C@@H](C(=O)N[C@@H](Cc3ccc(O)cc3)C(=O)N[C@H](C(=O)N[C@@H](Cc3c[nH]cn3)C(=O)N3CCC[C@H]3C(=O)N[C@@H](Cc3ccccc3)C(=O)O)CSS2)N(C(=O)[C@H](CCCN=C(N)N)NC(=O)CNC)C1` (I: H-[Sar]R[Pro(4S-SH)]YCHPF-OH / II: H-[Sar]R[Pro(4S-SH)]YCHPF-OH; disulfide I:3-II:5, I:5-II:3) had a half-inhibitory concentration (IC50) in assay [1] of 0.11 µM. The same molecule registered an EC50 in the assay filed under Oryctolagus cuniculus of 0.87 µM.

Molecule `CC[C@H](C)[C@H](NC(=O)[C@H](Cc1ccc(O)cc1)NC(=O)[C@@H](NC(=O)[C@@H](N)CCCN=C(N)N)C(C)C)C(=O)N[C@@H](Cc1c[nH]cn1)C(=O)N1CCC[C@H]1C(=O)N[C@@H](Cc1ccccc1)C(=O)O` [ANGIOTENSIN III] displayed a 50% inhibitory concentration (IC50) in assay [1] of 0.00557 µM. A half-maximal effect in the assay filed under Oryctolagus cuniculus (EC50) was put at 0.032 µM.

The molecule H-DRVYIHPFHL-OH came in with an IC50 in assay [1] of 0.3 µM. The molecule also came in with a concentration giving a half-maximal response (EC50) in the assay listed under Oryctolagus cuniculus greater than 10 µM.

What is called IC50 is the concentration that gives 50% inhibition. Low values mean greater potency in that assay, high ones weaker potency in that assay. By EC50 is commonly meant the midpoint of the concentration-response curve. A high value points to lower potency in that assay.
